Results reported in ChEMBL document CHEMBL4376827, “Structure-Activity Relationship Studies To Identify Affinity Probes in Bis-aryl Sulfonamides That Prolong Immune Stimuli” (J Med Chem, 2019).
Calls of active or inactive are those of the source. The rule behind the calls is not given here.

Legend:
[1] = Activation of LPS-induced NF-kappaB activity in human THP1-Blue-NF-kappaB cells assessed as increase in SEAP reporter activity incubated for 20 hrs by quanti-blue SEAP assay
How it was run: (§1)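 THP1-Blue NF-κB cells, 10^5/well, in RPMI with 10% FBS, pen/strep and Normocin. Compound (5 μM single point or graded concentrations, 0.05% DMSO) is added together with LPS; methods give final LPS 10 μg/mL, table footnote gives 10 ng/mL. Supernatant SEAP is read after 20 h by QuantiBlue colorimetry at 630 nm.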

[2] = species: Mus musculus; test: Co-adjuvanticity in ovalbumin immunized C57BL/6 mouse assessed as increase in OVA-specific IgG titers in blood at 100 nmol co-immunized with adjuvant MPLA and ovalbumin antigen on day 0 and 21 and measured on day 21 by ELISA; format: functional, organism-based
How it was run: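 C57BL/6 mice, 7–9 weeks old, n=8/group, immunized on days 0 and 21 with ovalbumin (20 μg/animal), MPLA (10 μg/animal) and compound (100 nmol/animal). Bled on day 21; OVA-specific IgG titers measured by ELISA.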

[3] = Systemic toxicity in ovalbumin immunized C57BL/6 mouse assessed as body weight loss at 50 nmol co-immunized with adjuvant MPLA and ovalbumin antigen on day 0 and 21; details: in vivo
How it was run: (§2)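 C57BL/6 mice, 7–9 weeks old, n=8/group, immunized intramuscularly (gastrocnemius) on days 0 and 21 with ovalbumin (20 μg/animal), MPLA (10 ng/animal) and compound (50 nmol/animal). Systemic toxicity monitored as behaviour change and weight loss.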

[4] = Systemic toxicity in ovalbumin immunized C57BL/6 mouse assessed as behavioural changes at 50 nmol co-immunized with adjuvant MPLA and ovalbumin antigen on day 0 and 21; details: in vivo; how it was run: as §2
[5] = test system: THP-1; test: Cytotoxicity against human THP1 cells assessed as reduction in cell viability at 5 uM incubated for 18 hrs by MTT assay relative to control; details: thp-1, 18 h
[6] = Activation of IFNalpha signalling in human ISRE-bla THP1 cells assessed as increase in type-1 IFN-alpha induced ISRE activity preincubated for 16 hrs followed by CCF4-AM substrate addition and measured after 3 hrs by FRET based assay; format: cell-based; details: THP-1
How it was run: (§3)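 ISRE-bla THP-1 cells, 5×10^4/well, in RPMI with 10% dialyzed FBS, 0.1 mM non-essential amino acids, 1 mM pyruvate and pen/strep. Cells are co-treated with IFN-α (final 100 U/mL) and compound: 5 μM single point or graded concentrations, 0.05% DMSO. After 16 h, CCF4-AM is added for 3 h at RT in the dark.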

[7] = species: Homo sapiens; test: Activation of LPS-induced NF-kappaB activity in human THP1-Blue-NF-kappaB cells assessed as increase in SEAP reporter activity at 5 uM incubated for 20 hrs by quanti-blue SEAP assay relative to control; how it was run: as §1
[8] = species: Homo sapiens; test: Activation of IFNalpha signalling in human ISRE-bla-THP1 cells assessed as increase in type-1 IFN-alpha induced ISRE activity at 5 uM preincubated for 16 hrs followed by CCF4-AM substrate addition and measured after 3 hrs by FRET based assay relative to control; format: cell-based; how it was run: as §3
[9] = Stability of the compound in DMSO; format: physicochemical
[10] = Prodrug conversion in RPMI assay medium supplemented with 10% dialyzed FBS, 100 U/ml penicillin and 100 ug/ml streptomycin assessed as N-(4-chloro-2,5-dimethoxyphenyl)-4-ethoxybenzene-sulfonamide release; format: ADME; details: cattle

| EC50 [1] [nM] | EC50 [6] [nM] | Activity [7] [%] | Stability [9] | Drug metabolism [10] | SMILES | Activity [2] | Activity [3] | Activity [4] | Activity [5] [%] | Activity [8] [%] |
| --- | --- | --- | --- | --- | --- | --- | --- | --- | --- | --- |
| 600 | 660 | 200 | – | – | CCOc1ccc(S(=O)(=O)Nc2cc(OC)c(Cl)cc2OC)cc1 | Active | Non-Toxic | Non-Toxic | 73.5 | 200 |
| – | – | 184 | Stable | Metabolite_Detected | CCOc1ccc(S(=O)(=O)N(C(C)=O)c2cc(OC)c(Cl)cc2OC)cc1 | – | – | – | 72 | 244 |
| 690 | 840 | 235 | – | – | CCOc1ccc(S(=O)(=O)N(C)c2cc(OC)c(Cl)cc2OC)cc1 | Active | Non-Toxic | Non-Toxic | 74.5 | 215 |
